# TPT1 inhibitor: inhibitors of Candida albicans tRNA 2'-phosphotransferase TPT1. recombinant caTPT1, FP RNA substrate dephosphorylation. inhibition, % at 5 µM. 0.81% of 300,000 active;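 active = inhibition above the mean of all tested compounds plus 3 SD, set per screening campaign, cut at about 24% in these data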;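 note: plate controls were DMSO alone for no effect and ferristatin control at 100 nM for full effect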
# HNF4A DNA FP: change in binding of human HNF4 alpha to DNA; P41235; HNF4a-FITC DNA binding, fluorescence polarization, 1 h; AID 1224865; 0.3% of 360,000 active; activity change, % at 10 µM; in the data active = activity change above about 30%, passing the limit was not always enough
# Rpn11 inh: inhibitors of human proteasome Rpn11. O00487. human 26S proteasome, Ub4-pepOG fluorescence polarization; 20S core pre-blocked with epoxomicin. inhibition, % at 20 µM. 0.59% of 360,000 active;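 active = inhibition at 20 µM, scaled to each plate's controls, above about 33%, limit read from the data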
# Myeloid diff 2: myeloid differentiation induction; ER-HoxA9 myeloid progenitors, lysozyme-GFP differentiation, flow cytometry; calls only at 10 µM; 1% of 360,000 active; AID 624256;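 active = normalized GFP-positive differentiation at or above the plate's own cutoff, the solvent-only control mean plus 3 SD; inconclusive = no clear call, values can overlap the other calls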;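 note: cells exposed to compound for four days before flow analysis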
# CSN inh: blocks human CSN-mediated cullin deneddylation | inhibition, % at 12.5 µM | Purified CSN, SCF-Nedd8-OG deneddylation, fluorescence polarization | Q92905 | AID 651999 | 0.38% of 360,000 active;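 active = pattern-corrected inhibition above about 35%, with an unprinted fluorescence ratio check between 0.5 and 1.5, limit read from the data, passing the limit was not always enough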;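 note: 0% = enzyme with substrate and 100% = substrate without enzyme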
#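 Assay system: purified human Csn5 enzyme expressed in HEK293T cells; Input: 0.24 nM Csn5 enzyme, final concentration; Reagent: 10 nM SCFSkp2-Nedd8OG; Compound dosing: 12.5 µM single point; Times: reaction 90 min, room temperature; Technique: fluorescence polarization readout.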
# Rpn11 confirm: Rpn11 inhibition confirmation, single concentration; shares compounds with Rpn11 inh; purified human 26S proteasome, Ub4-pepOG fluorescence polarization; proteasome pretreated with epoxomicin; inhibition, % at 20 µM; 29% of 1,900 active
# MMP-2 counter-1: blocks human MMP-2, flagging nonselective RPN11 hits | shares compounds with Rpn11 inh | recombinant MMP-2, FRET peptide cleavage fluorescence | inhibition, % at 20 µM | 4% of 1,900 active;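 note: human MMP-2 activated beforehand with APMA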
# Thrombin inh: blocks bovine thrombin, flagging nonselective RPN11 hits | inhibition, % at 20 µM | shares compounds with Rpn11 inh | bovine thrombin cleavage of Ub4-pepOG, fluorescence polarization | 13% of 1,900 active;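 active = mean inhibition at least 40% at 20 µM, or signal 3 deviations below plate average, so some actives read negative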;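 note: plate controls were thrombin with DMSO for no effect and buffer wells lacking thrombin for full effect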
# Target sequence (P00735 whole entry, looked up): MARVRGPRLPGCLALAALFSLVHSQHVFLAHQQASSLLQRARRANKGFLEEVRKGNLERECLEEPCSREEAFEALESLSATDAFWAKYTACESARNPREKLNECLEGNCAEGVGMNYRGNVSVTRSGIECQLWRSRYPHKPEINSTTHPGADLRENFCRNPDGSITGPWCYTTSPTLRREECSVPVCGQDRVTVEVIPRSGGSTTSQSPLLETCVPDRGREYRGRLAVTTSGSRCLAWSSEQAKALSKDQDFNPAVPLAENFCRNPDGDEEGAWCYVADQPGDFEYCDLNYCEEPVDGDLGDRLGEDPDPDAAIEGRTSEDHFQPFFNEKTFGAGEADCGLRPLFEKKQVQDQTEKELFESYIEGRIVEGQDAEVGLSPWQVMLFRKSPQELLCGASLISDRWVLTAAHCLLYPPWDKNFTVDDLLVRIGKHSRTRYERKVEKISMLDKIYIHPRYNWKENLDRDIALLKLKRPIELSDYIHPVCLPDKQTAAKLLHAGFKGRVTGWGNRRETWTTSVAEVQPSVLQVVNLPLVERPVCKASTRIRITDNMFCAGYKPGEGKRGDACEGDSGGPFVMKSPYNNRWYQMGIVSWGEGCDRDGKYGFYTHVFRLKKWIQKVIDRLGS
# Myeloid diff: compounds promoting myeloid differentiation | calls only | shares compounds with Myeloid diff 2 | ER-HoxA9 myeloid progenitors, GFP/Mac1 double-positive flow | 2% of 2,300 active;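 active = share of green or green-and-red cells above 9 and 9% in run 1 or 4 and 3% in run 2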
# GFP autofluor: counter-screen for myeloid differentiation promoters: compound fluorescence | shares compounds with Myeloid diff 2 | ER-HoxA9 myeloid progenitors, no estrogen, GFP autofluorescence flow cytometry; vehicle wells 0%, positive control 100% | fluorescence response, % (concentration not given with the values) | 7.4% of 2,300 active | AID 651707;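 active = over 5% cells positive for green fluorescent reporter, or over 2% positive for both it and APC stain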;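 note: range taken on the double positive population between DMSO and positive control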
# CSN5 deneddyl: validation of inhibitors of human CSN-mediated cullin deneddylation. inhibition, % at 16.6 µM. AID 720654. 62% of 540 active. shares compounds with CSN inh. Csn5 deneddylation of SCF-Nedd8OG, fluorescence polarization, 90 min; in the data active = inhibition above about 50%;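 note: 0% = DMSO with enzyme and 100% = no enzyme wells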
# MMP-2 counter-2: MMP-2 (human) inhibition, counter-screen for CSN hits; recombinant MMP-2, FRET substrate fluorescence, 60 min; inhibition, % at 16.6 µM; shares compounds with CSN inh; 33% of 540 active; AID 720655;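 active = corrected plate-normalized z-score of 5 or more, or -5 or less, or inhibition of 15% or more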;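 note: plate controls were DMSO wells with enzyme for no effect and buffer wells lacking MMP-2 for full effect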
# Thrombin counter: thrombin (bovine) inhibition, counter-screen for CSN hits; 49% of 540 active; shares compounds with CSN inh; inhibition, % at 16.6 µM; bovine thrombin cleavage of Ub4-pepOG, fluorescence polarization;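 active = inhibition at or above a set limit, with a fluorescence interference ratio between 0.5 and a set maximum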
# HNF4a DNA conf: change in binding of human HNF4 alpha to DNA, retest; shares compounds with HNF4A DNA FP; 99% of 210 active; HNF4A-FITC DNA binding, fluorescence polarization, 1 h; activity change, % at 12.5 µM; call rule not given here
# An asterisk follows results filed as active; i = inactive; u = inconclusive; x = not tested or not shown; + = active, no number. Only some compounds are listed: those with a hit (about 2.3% of all), similar ones and a draw of the others. Cut-off read from the data, not from the text of the source, unless noted: active = inhibition above about 40%; inactive = the rest.
SMILES,TPT1 inhibitor,HNF4A DNA FP,Rpn11 inh,Myeloid diff 2,CSN inh,Rpn11 confirm,MMP-2 counter-1,Thrombin inh,CSN5 deneddyl,MMP-2 counter-2,Thrombin counter,others
C=CCOC(=O)c1cc(-c2ccc(/C=C3\C(=O)NC(=O)C(C#N)=C3C)o2)ccc1Cl,x,-17,58*,i,43*,37,14,31,18*,24*,7,
O=C(NC(=S)Nc1ccccc1O)c1cncc(Br)c1,15,9,48*,i,12,39,-25,9,x,x,x,Myeloid diff=i;GFP autofluor=10*
COc1ccccc1-c1csc(-n2ncc(C#N)c2N)n1,7,241,92*,i,68*,45*,50*,-16,-6,72*,17*,
Cn1nnnc1Sc1ccc([N+](=O)[O-])cc1Cl,-2,-1,-5,i,1,x,x,x,x,x,x,Myeloid diff=i;GFP autofluor=0
COC(=O)C1=CN(c2ccc(N3CCOCC3)cc2)C(N)=C(C#N)C1c1cccc(F)c1 (stereo not drawn),x,3,x,i,0,x,x,x,x,x,x,
NC(=O)CC(NC(=O)c1ccccc1)c1ccc(NCc2ccccc2)c([N+](=O)[O-])c1 (stereo not drawn),-3,-2,3,i,0,x,x,x,x,x,x,
CCOc1ccccc1NC(=O)C(OC(=O)c1ccc(NC(=O)CC#N)cc1)c1ccccc1 (stereo not drawn),8,12,45*,+,2,28,5,7,x,x,x,Myeloid diff=i;GFP autofluor=5.3*
COc1ccc(S(=O)(=O)N2CCN(C(=O)C3COc4ccccc4O3)CC2)cc1 (stereo not drawn),x,-48,86*,i,45*,65*,15,58*,x,8,16*,
O=C(Nc1ccc2oc(-c3ccncc3)nc2c1)c1ccc2c(c1)OCO2,1,66*,169*,i,111*,6,i,0,x,x,x,HNF4a DNA conf=169*
O=C(NC1CCCCC1)C(c1ccco1)N(Cc1ccco1)C(=O)c1ccco1 (stereo not drawn),-2,-2,-4,i,7,x,x,x,x,x,x,Myeloid diff=i;GFP autofluor=0
O=[N+]([O-])c1ccc(C=NNc2ccccc2)cc1,x,47*,55*,i,21,36,-21,25,x,x,x,HNF4a DNA conf=47*
COC(=O)[C@]12CCCCC=C1N(Cc1ccc(Cl)cc1Cl)C(=O)[C@H](CC(=O)N1CCOCC1)C2,x,0,x,i,2,x,x,x,x,x,x,
Cc1ccc(C(=O)O)cc1-c1ccc(/C=C2/NC(=O)N(c3ccccc3)C2=O)o1,3,-24,42*,i,41*,75*,18,31,x,9,21*,
CC[n+]1c(/C=C2\Sc3ccccc3N2C)ccc2cccc(C)c21,x,156*,102*,u,70*,96*,-51,157*,12,-11,33,
O=C(CSc1nc2ccccc2o1)Nc1nc2c(s1)CCCC2,x,55*,96*,i,17,49*,-21,33,x,x,x,HNF4a DNA conf=48*
COc1ccc(OC)c(C=C2CCc3ccccc3C2=O)c1,x,-3,2,i,-8,x,x,x,x,x,x,
CCSc1ncc(/C=N/Nc2ccccc2)n1C,-3,2,-2,i,1,x,x,x,x,x,x,
CCN(CC)c1ccc(/C=C(\C#N)C(N)=O)cc1,x,34*,57*,i,14,29,-78,25,x,x,x,HNF4a DNA conf=46*
CSc1cccc(NC(=O)c2ccc(Cl)nc2)c1,2,2,-1,i,-2,x,x,x,x,x,x,Myeloid diff=i;GFP autofluor=0
O=C(Nc1nc(-c2ccc3c(c2)OCO3)cs1)C1CC1,3,1,-7,i,2,x,x,x,x,x,x,
NS(=O)(=O)c1ccc(NC(=O)CCc2ccccc2)cc1,0,-2,-3,i,5,x,x,x,x,x,x,Myeloid diff=i;GFP autofluor=0
CC(=O)c1ccc(NC(=O)CN2CCCCCC2)cc1,2,-4,-4,i,6,x,x,x,x,x,x,
Cc1cc(/C=C2\Cc3ccccc3C2=O)c(C)n1-c1ccccc1,17,11,56*,+,21,124*,1,105*,x,x,x,Myeloid diff=i;GFP autofluor=11*
Cc1[nH]c2ccc(C(=O)O)cc2c1C,3,6,5,i,-1,x,x,x,x,x,x,
CCn1c(CN2CCN(C(c3ccccc3)c3ccccc3)CC2)nc2c1c(=O)n(C)c(=O)n2C,-8,5,4,i,2,x,x,x,x,x,x,
SMILES,TPT1 inhibitor,HNF4A DNA FP,Rpn11 inh,Myeloid diff 2,CSN inh,Rpn11 confirm,MMP-2 counter-1,Thrombin inh,CSN5 deneddyl,MMP-2 counter-2,Thrombin counter,others
CC1CCN(c2ccc3c(c2)S(=O)(=O)c2cccc(C(=O)NC4CCCCC4)c2C3=O)CC1,x,40*,88*,+,17,44*,-28,31,x,x,x,Myeloid diff=i;GFP autofluor=2;HNF4a DNA conf=40*
CSc1nc2ccc3nc(NC(=O)c4cccs4)sc3c2s1,0,62*,47*,i,44*,14,-25,-8,x,x,x,HNF4a DNA conf=40*
O=C(O)c1ccc(NC(=S)NC(=O)c2ccc(-c3ccc(Br)cc3)o2)cc1,0,-64,145*,i,53*,74*,23,26,67*,16*,16*,
Cc1ccc(CSc2nnc(SCC(=O)N/N=C/c3c[nH]c4ccccc34)s2)cc1,x,108*,112*,i,61*,93*,9,5,67*,23*,1,
CCOC(=O)c1ccc(CSc2ncn[nH]2)o1,-3,1,-5,i,2,x,x,x,x,x,x,Myeloid diff=i;GFP autofluor=0
Cc1cccc(C)c1N1C(=O)CCC(C)(C)C1=O,-2,3,1,i,1,x,x,x,x,x,x,
